Measured values from ChEMBL document CHEMBL3525985, “Regiospecificity and stereospecificity of human UDP-glucuronosyltransferases in the glucuronidation of estriol, 16-epiestriol, 17-epiestriol, and 13-epiestradiol” (Drug Metab Dispos, 2013).

Assays:
Format in all cases: ADME
[1] = target: T1, UDP-glucuronosyltransferase 1A10 (Homo sapiens, UniProt Q9HAW8); test: Inhibition of recombinant human C-terminal His-tagged UGT1A10 after 15 to 60 mins by Michaelis-Menten equation analysis in presence of UDPGA
T1 sequence (Q9HAW8 whole entry): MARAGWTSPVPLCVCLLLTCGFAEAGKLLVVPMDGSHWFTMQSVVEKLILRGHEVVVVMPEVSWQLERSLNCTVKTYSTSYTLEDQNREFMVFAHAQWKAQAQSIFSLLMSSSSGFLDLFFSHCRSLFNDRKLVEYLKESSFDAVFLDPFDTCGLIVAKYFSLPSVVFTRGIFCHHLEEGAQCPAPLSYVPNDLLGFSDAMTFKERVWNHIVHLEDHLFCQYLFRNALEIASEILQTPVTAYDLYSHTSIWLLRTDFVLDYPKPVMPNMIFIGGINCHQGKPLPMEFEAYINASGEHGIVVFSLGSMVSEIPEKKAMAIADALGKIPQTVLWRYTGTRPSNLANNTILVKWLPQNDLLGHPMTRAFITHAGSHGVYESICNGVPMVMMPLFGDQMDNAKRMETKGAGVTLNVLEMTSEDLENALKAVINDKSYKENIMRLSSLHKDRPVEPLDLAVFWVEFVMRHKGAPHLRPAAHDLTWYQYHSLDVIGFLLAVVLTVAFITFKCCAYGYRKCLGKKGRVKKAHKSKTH
How it was run: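 Kinetics with His-tagged UGT-enriched insect-cell membranes (5 or 50 µg): aglycone 0.2–300 µM in 10% DMSO, 5 mM UDPGA, 10 mM MgCl₂, 50 mM phosphate pH 7.4, 15–60 min at 37°C. Substrate consumption kept at or below 10%. Glucuronides quantified by HPLC in triplicate, rates normalized to expression, and data fitted to Michaelis-Menten.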

[2] = target: T2, UDP-glucuronosyltransferase 1A3 (Homo sapiens, UniProt P35503); test: Drug metabolism assessed as recombinant human C-terminal His-tagged UGT1A3-mediated 16-epiestriol-16-glucuronide formation after 15 to 60 mins by Michaelis-Menten equation analysis in presence of UDPGA; conditions: recombinant enzyme
T2 sequence (P35503 whole entry): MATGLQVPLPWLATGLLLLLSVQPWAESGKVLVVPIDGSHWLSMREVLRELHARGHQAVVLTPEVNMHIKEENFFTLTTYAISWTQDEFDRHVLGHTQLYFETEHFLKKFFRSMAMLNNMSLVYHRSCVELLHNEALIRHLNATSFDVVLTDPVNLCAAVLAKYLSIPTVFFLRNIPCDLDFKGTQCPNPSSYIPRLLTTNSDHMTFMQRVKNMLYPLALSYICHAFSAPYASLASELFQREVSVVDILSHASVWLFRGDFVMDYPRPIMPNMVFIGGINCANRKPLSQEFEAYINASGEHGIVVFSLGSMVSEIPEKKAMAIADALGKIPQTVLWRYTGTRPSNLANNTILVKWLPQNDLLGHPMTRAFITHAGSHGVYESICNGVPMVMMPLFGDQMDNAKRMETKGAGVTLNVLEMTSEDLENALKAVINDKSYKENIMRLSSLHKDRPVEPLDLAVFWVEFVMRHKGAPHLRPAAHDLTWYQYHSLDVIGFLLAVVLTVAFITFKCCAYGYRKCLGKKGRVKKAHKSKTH

[3] = target: T3, UDP-glucuronosyltransferase 2B17 (Homo sapiens, UniProt O75795); test: Drug metabolism assessed as recombinant human C-terminal His-tagged UGT2B17-mediated 13-epiestradiol-3-glucuronide formation at 200 uM after 15 to 60 mins by HPLC analysis in presence of UDPGA; conditions: recombinant enzyme
T3 sequence (O75795 whole entry): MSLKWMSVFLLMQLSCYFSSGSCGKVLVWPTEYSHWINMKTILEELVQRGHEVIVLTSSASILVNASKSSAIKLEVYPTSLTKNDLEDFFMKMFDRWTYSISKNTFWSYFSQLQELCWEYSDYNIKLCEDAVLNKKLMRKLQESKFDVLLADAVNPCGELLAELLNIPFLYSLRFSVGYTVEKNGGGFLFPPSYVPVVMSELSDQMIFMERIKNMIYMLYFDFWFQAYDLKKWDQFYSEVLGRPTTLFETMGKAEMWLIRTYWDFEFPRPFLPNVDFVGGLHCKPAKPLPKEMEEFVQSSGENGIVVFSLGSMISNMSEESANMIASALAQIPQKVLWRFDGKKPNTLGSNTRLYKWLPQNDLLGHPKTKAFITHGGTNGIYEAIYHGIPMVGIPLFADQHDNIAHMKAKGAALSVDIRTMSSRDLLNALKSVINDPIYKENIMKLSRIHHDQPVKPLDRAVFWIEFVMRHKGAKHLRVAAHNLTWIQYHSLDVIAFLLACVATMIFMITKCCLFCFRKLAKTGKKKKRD
How it was run: (§1)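 Screening at a single substrate concentration of 200 μM, in triplicate. The reaction used 5 or 50 µg of UGT-enriched insect cell membranes in 50 mM phosphate pH 7.4 with 10 mM MgCl₂ and 5 mM UDPGA, 10% final DMSO. Incubation was 15–60 min at 37°C. Perchloric acid stopped the reaction and supernatants were analysed by HPLC. Controls lacked UDPGA. Rates were normalized to relative UGT expression level.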

[4] = target: UDP-glucuronosyltransferase 1A10 (Homo sapiens, UniProt Q9HAW8, F93G); test: Drug metabolism assessed as human UGT1A10 F93G mutant-mediated 13-epiestradiol-3-glucuronide formation at 200 uM after 15 to 60 mins by HPLC analysis in presence of UDPGA; how it was run: as §1
UDP-glucuronosyltransferase 1A10 (Homo sapiens, UniProt Q9HAW8, F93G), sequence (Q9HAW8 26-530 F93G limits assumed): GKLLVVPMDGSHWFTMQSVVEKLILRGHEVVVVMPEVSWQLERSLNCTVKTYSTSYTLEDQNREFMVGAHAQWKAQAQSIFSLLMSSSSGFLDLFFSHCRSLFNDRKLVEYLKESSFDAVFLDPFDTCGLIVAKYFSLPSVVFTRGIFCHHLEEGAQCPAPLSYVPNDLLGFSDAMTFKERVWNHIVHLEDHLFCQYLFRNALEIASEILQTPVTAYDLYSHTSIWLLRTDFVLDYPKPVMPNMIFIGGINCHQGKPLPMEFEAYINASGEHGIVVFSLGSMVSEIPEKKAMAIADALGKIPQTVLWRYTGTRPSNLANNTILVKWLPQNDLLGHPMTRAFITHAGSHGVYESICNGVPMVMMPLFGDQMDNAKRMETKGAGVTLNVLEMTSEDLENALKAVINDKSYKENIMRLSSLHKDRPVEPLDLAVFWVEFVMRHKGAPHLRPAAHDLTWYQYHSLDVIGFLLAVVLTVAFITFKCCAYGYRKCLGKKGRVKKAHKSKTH

[5] = target: T4, UDP-glucuronosyltransferase 2B4 (Homo sapiens, UniProt P06133); test: Drug metabolism assessed as recombinant human C-terminal His-tagged UGT2B4-mediated 17-epiestriol-17-glucuronide formation at 200 uM after 15 to 60 mins by HPLC analysis in presence of UDPGA; conditions: recombinant enzyme; how it was run: as §1
T4 sequence (P06133 whole entry): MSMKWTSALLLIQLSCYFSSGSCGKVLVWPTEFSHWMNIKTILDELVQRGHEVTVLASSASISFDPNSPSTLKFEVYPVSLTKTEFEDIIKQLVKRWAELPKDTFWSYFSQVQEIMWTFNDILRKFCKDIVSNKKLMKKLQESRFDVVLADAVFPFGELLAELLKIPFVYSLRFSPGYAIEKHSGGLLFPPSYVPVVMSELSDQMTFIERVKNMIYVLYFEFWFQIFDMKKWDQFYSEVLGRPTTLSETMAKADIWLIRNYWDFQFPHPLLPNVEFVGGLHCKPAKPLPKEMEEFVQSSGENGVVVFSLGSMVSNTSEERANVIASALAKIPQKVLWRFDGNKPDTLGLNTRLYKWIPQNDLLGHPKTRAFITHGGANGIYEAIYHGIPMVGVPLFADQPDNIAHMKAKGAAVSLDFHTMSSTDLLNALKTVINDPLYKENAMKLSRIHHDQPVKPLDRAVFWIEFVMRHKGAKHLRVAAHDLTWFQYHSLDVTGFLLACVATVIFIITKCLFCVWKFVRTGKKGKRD

**Q.** `C[C@]12CC[C@@H]3c4ccc(O)cc4CC[C@H]3[C@@H]1C[C@H](O)[C@@H]2O` [EPIESTRIOL] was tested. Which Ki [1] did it give?
**A.** The Ki was 98.1 µM.

**Q.** And the Drug metabolism [2]?
**A.** The Drug metabolism was 5 pmol/min/mg.

**Q.** For `C[C@@]12CC[C@@H]3c4ccc(O)cc4CC[C@H]3[C@@H]1CC[C@@H]2O`, which Drug metabolism [3] is on record?
**A.** Its Drug metabolism is “metabolite_detected”.

**Q.** What about the Drug metabolism [4] of the same molecule?
**A.** Its Drug metabolism is “metabolite_detected”.

**Q.** With `C[C@]12CC[C@@H]3c4ccc(O)cc4CC[C@H]3[C@@H]1C[C@@H](O)[C@H]2O` as the molecule, how does the Drug metabolism [5] read?
**A.** The Drug metabolism was “metabolite_detected”.
